Values after ≈ are worked out from the molar mass of the structure shown.
How the values were obtained:
[1] = system: Candida albicans; experiment: Antimicrobial activity against Candida albicans UFPEDA 1007 after 48 hrs by twofold serial dilution technique; type: functional; settings: UFPEDA 1007, 48 h
How it was run: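 MIC was determined by twofold serial dilution. Bacteria were tested in plates at 10⁵ CFU/plate and read after 20 h. C. albicans was tested in tubes at 10³ CFU/tube and read after 48 h. All incubations were at 35 °C. Medium plus DMSO served as the negative control.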

[2] = system: Candida albicans; experiment: Antimicrobial activity against Candida albicans UFPEDA 1007 at 25 ug/disk after 48 hrs by disk diffusion method; type: functional; settings: UFPEDA 1007, 48 h, read-out: IZ
How it was run: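 Preliminary screen: 6 mm paper disks bearing the agent placed on agar plates inoculated with a standardized microbial suspension. Negative control was DMSO-only disks. Inhibition zones are means of n = 3; no zone or a mean zone below 7 mm was scored as no sensitivity.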

[3] = system: HEp-2; experiment: Cytotoxicity against human Hep2 cells after 72 hrs by MTT assay; type: functional, cell-based; settings: HEp-2, 72 h
How it was run: (§1)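 MTT antiproliferative assay. Cells were diluted to 10⁵ cells/mL in 96-well plates and preincubated for 24 h at 37 °C in humid 5% CO₂. Compounds or vincristine (reference) were then added. Formazan was dissolved and OD read at 540 nm, compared with medium-only control cells. Run in triplicate.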

[4] = system: NCI-H292; experiment: Cytotoxicity against human NCI-H292 cells after 72 hrs by MTT assay; type: functional, cell-based; settings: NCI-H292, 72 h; how it was run: as §1

CC(=O)N1CCN(c2ccc(OCC3COC(Cn4ccnc4)(c4ccc(Cl)cc4Cl)O3)cc2)CC1 (centres undefined) [KETOCONAZOLE]
MIC [1]: ≤ 1 µg/mL | zone of inhibition at 25 µg/disc [2]: 28 mm

CC[C@]1(O)C[C@H]2CN(CCc3c([nH]c4ccccc34)[C@@](C(=O)OC)(c3cc4c(cc3OC)N(C=O)[C@H]3[C@@](O)(C(=O)OC)[C@H](OC(C)=O)[C@]5(CC)C=CCN6CC[C@]43[C@@H]65)C2)C1 [VINCRISTINE]
IC50 [3]: 0.003 µg/mL (≈ 0.00364 µM) | IC50 [4]: 0.04 µg/mL (≈ 0.0485 µM)
